Source: ChEMBL document CHEMBL1130152, “7-spirobenzocyclohexyl derivatives of naltrexone, oxymorphone, and hydromorphone as selective opioid receptor ligands” (J Med Chem, 1997)

Experiments:
Cavia porcellus [1] = species: Cavia porcellus; experiment: Agonist activity expressed as percent inhibition of contraction of electrically stimulated guinea pig ileal longitudinal muscle at a concentration of 1 uM; format: functional, Muscle tissue
In short: (§1)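 Electrically stimulated GPI longitudinal muscle or MVD preparations. Ligands that were not full agonists were tested at 1 µM. Inhibition of contraction was expressed as a percentage of the maximal response. Three or more replicate determinations were run per compound.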

Mus musculus [2] = species: Mus musculus; experiment: Agonist activity expressed as percent inhibition of contraction of electrically stimulated mouse vas deferens at a concentration of 1 uM; format: functional; in short: as §1
[3] = biological target: Kappa-type opioid receptor (Mus musculus, UniProt P33534); experiment: Inhibition of [3H]U-69593 binding to Opioid receptor kappa 1 from mouse brain membranes.
In short: (§2)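 Competition binding of test ligands against tritiated radioligands on mouse brain membranes; the μ site used [3H]DAMGO. IC50 was converted to Ki by the Cheng-Prusoff equation using radioligand concentration and KD. Values are arithmetic means of at least 3 determinations, ±SEM.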

[4] = biological target: Delta-type opioid receptor (Mus musculus, UniProt P32300); experiment: Inhibition of [3H]-NTI binding to Opioid receptor delta 1 from mouse brain membranes.; in short: as §2
Mu-type opioid receptor = Mu-type opioid receptor (Mus musculus, UniProt P42866); experiment: Inhibition of [3H]DAMGO binding to Opioid receptor mu 1 from mouse brain membranes.; in short: as §2
Cavia porcellus [5] = species: Cavia porcellus; experiment: Agonist activity expressed as inhibitory concentration against contraction of electrically stimulated guinea pig ileum; format: functional
In short: (§3)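 Electrically stimulated smooth muscle: longitudinal muscle of guinea pig ileum (GPI) and mouse vas deferens (MVD). Inhibition of contraction was measured for ligands acting as full agonists, and potency was given as IC50 (nM). Three or more replicate determinations were run per compound.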

Mus musculus [6] = species: Mus musculus; experiment: Agonist activity expressed as inhibitory concentration against contraction of electrically stimulated mouse vas deferens; format: functional; in short: as §3

Chain of Mu-type opioid receptor (P42866 whole entry): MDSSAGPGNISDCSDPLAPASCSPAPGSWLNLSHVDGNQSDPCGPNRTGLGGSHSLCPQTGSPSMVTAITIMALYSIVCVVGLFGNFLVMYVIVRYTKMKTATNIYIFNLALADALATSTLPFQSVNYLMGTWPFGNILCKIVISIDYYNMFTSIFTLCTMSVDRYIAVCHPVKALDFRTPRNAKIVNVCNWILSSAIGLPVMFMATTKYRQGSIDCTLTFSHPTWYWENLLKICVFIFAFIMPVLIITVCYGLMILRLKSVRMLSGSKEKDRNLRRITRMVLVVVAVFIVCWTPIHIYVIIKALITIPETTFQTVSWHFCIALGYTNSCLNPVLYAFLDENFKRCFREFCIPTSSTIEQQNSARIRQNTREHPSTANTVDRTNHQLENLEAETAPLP
Chain of Kappa-type opioid receptor (P33534 whole entry): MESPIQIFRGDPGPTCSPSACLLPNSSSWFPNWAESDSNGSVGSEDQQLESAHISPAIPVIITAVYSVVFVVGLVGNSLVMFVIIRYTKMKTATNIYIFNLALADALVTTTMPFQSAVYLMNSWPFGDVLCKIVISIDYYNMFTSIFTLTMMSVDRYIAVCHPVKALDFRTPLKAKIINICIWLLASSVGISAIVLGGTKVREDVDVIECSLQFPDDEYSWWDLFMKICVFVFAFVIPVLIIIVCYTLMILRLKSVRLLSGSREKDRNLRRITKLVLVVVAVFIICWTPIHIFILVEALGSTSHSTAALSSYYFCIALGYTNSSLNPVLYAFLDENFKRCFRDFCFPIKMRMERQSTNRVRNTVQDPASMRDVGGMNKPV
Chain of Delta-type opioid receptor (P32300 whole entry): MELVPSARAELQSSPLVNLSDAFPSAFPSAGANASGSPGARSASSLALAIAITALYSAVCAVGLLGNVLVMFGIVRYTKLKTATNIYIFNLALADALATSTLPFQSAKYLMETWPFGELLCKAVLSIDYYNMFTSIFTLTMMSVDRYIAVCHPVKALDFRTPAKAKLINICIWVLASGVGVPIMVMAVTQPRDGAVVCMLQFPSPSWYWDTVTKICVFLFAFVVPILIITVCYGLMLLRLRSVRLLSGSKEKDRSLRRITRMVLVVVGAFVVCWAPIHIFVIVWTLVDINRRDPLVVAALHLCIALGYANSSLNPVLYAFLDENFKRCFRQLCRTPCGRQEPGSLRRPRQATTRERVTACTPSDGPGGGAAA

Structure (SMILES) | Max response (Cavia porcellus [1]) [%] | Max response (Mus musculus [2]) [%] | Ki [3] [nM] | Ki [4] [nM] | Ki (Mu-type opioid receptor) [nM] | IC50 (Cavia porcellus [5]) [nM] | IC50 (Mus musculus [6]) [nM]
O=C1[C@@H]2Oc3c(O)ccc4c3C23CCN(CC2CC2)C(C4)[C@]3(O)C[C@]12CCc1ccccc1C2 (stereo not given in full) | 2 | 4 | > 1000 | 0.0019 | 0.38 | – | –
CN1CCC23c4c5ccc(O)c4O[C@H]2C(=O)[C@@]2(CCc4ccccc4C2)C[C@H]3C1C5 (stereo not given in full) | – | 42 | 88 | 8.3 | 2.8 | 130 | –
CN1CCC23c4c5ccc(O)c4O[C@H]2C(=O)[C@@]2(CCc4ccccc4C2)C[C@@]3(O)C1C5 (stereo not given in full) | – | – | > 1000 | 4.6 | 18 | 183 | 24
O=C1[C@@H]2Oc3c(O)ccc4c3C23CCN(CC2CC2)C(C4)[C@]3(O)C[C@@]12CCc1ccccc1C2 (stereo not given in full) | 16 | 3 | 147 | 0.0041 | 0.72 | – | –
CN1CCC23c4c5ccc(O)c4O[C@H]2C(=O)[C@]2(CCc4ccccc4C2)C[C@H]3C1C5 (stereo not given in full) | – | 17 | > 1000 | 182 | 119 | 107 | –
CN1CCC23c4c5ccc(O)c4O[C@H]2C(=O)[C@]2(CCc4ccccc4C2)C[C@@]3(O)C1C5 (stereo not given in full) | – | – | > 3000 | 9.3 | 28 | 629 | 28
O=C1[C@@H]2Oc3c(O)ccc4c3[C@@]23CCN(CC2CC2)[C@H](C4)[C@]3(O)CC12Cc1ccccc1C2 | 16 | 8 | > 3000 | 0.25 | 1.5 | – | –
CN1CC[C@]23c4c5ccc(O)c4O[C@H]2C(=O)C2(Cc4ccccc4C2)C[C@@]3(O)[C@H]1C5 [SPIROINDANYLOXYMORPHONE] | 55 | – | > 3000 | 2.8 | 14 | – | 22
